Test system: human platelets, SFLLRN-induced actin polymerization, FITC-phalloidin flow
Experiment: blockers of PAR1 peptide-driven F-actin formation – cell-based, FITC-phalloidin flow cytometry, human platelets, selectivity assay for platelet granule secretion inhibitor project, late-stage follow-up (AID 2655)
Settings: at 10 µM; stronger effect = higher value
Outline: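 Test system – Gel-filtered platelets · Reagent – 5 µM SFLLRN or none · Compound – 10 µM single dose, 0.3% DMSO · Schedule – 20 min compound, 15 min SFLLRN, 37 °C · Signal – FITC-phalloidin flow cytometry in fixed, permeabilized platelets · Control set – 0.3% DMSO vehicle samples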

| Structure (SMILES) | inhibition |
| --- | --- |
| O=C(Nc1cccc(NC(=O)c2ccccc2Cl)c1)c1ccco1 | 71.4% |
| CCCC(=O)Nc1cccc(NC(=O)c2ccccc2Br)c1 | 80.4% |

— PubChem BioAssay AID2655 (Broad Institute, 2010)
